OX1R antag-1: antagonists of human orexin 1 receptor. O43613. CHO/OX1R cells, Fluo-8 calcium fluorescence, orexin A. inhibition, % at 5 µM. 330,000 compounds, 0.43% hits. AID 434989;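 active = inhibition above its plate's threshold, mean inhibition of all tested compounds on the plate plus 3 SD, cut at about 37% in these data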;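 also: 0% = orexin A challenge wells and 100% = SB-334867-A antagonist wells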
OX1R antag-2: blocks the human orexin 1 receptor; O43613; 330,000 compounds, 1.8% hits; inhibition, % at 6.6 µM; OX1R-expressing cells, FRET antagonist read-out; in the data active = inhibition mostly above about 38%, no sharp cut-off; inactive = mostly below about 40%;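 also: 0% = agonist challenge alone and 100% = reference antagonist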
GalR3 antagonist: human GalR3 antagonism. 360,000 compounds, 0.44% hits. HEK293 GalR3-CNG cAMP membrane potential fluorescence; galR3 body fused to GalR1 C-terminus. inhibition, % at 3 µM;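 active = inhibition above the screen-wide average plus 3 SD, cut at about 13% in these data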;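 also: forskolin and galanin both at EC90 stimulate the cells; cAMP rise reported by CNG channel membrane potential dye signal; 0% = forskolin plus galanin with DMSO and 100% = forskolin alone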
Target sequence (O60755 1-299 limits assumed): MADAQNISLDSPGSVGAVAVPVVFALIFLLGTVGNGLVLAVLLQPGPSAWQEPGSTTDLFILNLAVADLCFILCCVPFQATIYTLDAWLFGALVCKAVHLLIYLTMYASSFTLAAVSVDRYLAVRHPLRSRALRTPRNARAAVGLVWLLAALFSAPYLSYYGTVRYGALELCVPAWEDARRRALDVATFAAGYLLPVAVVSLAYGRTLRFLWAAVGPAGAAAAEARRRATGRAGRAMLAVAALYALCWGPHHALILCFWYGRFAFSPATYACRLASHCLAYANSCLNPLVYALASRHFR
CHO parental Ca: counter-screen for OX1R antagonists: effect in parental CHO cells | parental CHO-K1, ATP-induced calcium, Fluo-8 fluorescence | inhibition, % at 5.6 µM | 330,000 compounds, 0.63% hits;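 active = inhibition above that plate's mean sample inhibition plus 3 SD, cut at about 26% in these data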;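 also: 0% = ATP-challenged DMSO wells and 100% = DMSO wells without ATP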
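Material: parental CHO cells / Compound: single nominal dose of 5.6 µM per compound / Signal: Fluo-8 fluorescence / Replicates: singlicate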
GPR7 antagonist: antagonists of human GPR7 (neuropeptides B/W receptor 1). P48145. AID 1861. inhibition, % at 4.4 µM. 290,000 compounds, 1.1% hits. GPR7-expressing cells, fluorescence antagonist assay; in the data active = inhibition above about 16%, passing the limit was not always enough;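 also: cells stimulated with the agonist NPW; 0% = agonist with vehicle and 100% = vehicle without agonist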
Target sequence (P48145 whole entry, looked up): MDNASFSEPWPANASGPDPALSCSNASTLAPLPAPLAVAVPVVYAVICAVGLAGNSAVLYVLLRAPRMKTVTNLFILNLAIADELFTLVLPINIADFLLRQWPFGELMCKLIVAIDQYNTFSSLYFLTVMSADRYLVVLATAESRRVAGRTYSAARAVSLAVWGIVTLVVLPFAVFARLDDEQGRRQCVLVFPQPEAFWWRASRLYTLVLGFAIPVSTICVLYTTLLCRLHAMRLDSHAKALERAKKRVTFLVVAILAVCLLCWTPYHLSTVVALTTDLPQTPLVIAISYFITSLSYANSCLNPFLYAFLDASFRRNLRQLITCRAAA
OX1R Ca confirm: OX1R (human) antagonism, confirmed; shares compounds with OX1R antag-1; CHO/OX1R cells, orexin A calcium Fluo-8 fluorescence; 1,100 compounds, 38% hits; inhibition, % at 5 µM; in the data active = inhibition above about 29%;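 also: 0% = agonist challenge alone and 100% = reference antagonist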
CHO Ca triplic: signal in parental CHO cells, OX1R antagonist counter-screen | inhibition, % at 5.6 µM | shares compounds with OX1R antag-1 | parental CHO-K1, ATP-induced calcium, Fluo-8 fluorescence | 1,100 compounds, 9.3% hits | AID 492965;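 active = inhibition above a per-plate limit, the mean inhibition of that plate's test compounds plus 3 SD, cut at about 25% in these data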;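 also: 0% = ATP challenge with DMSO and 100% = DMSO without ATP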
OX1R HTRF conf: OX1R (human) antagonism, HTRF confirmed; shares compounds with OX1R antag-2; OX1R-expressing cells, HTRF antagonist assay; 1,800 compounds, 49% hits; AID 492964; inhibition, % at 6.6 µM; in the data active = inhibition above about 55%;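 also: CHO cells expressing OX1R stimulated with orexin A at about EC80; 0% = agonist challenge alone and 100% = reference antagonist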
CHO-K1 HTRF cnt: counter-screen for OX1R antagonists: effect in parental CHO-K1 cells; 1,800 compounds, 48% hits; shares compounds with OX1R antag-2; HTRF counterscreen; inhibition, % at 6.6 µM; in the data active = inhibition above about 17%;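 also: 0% = agonist challenge with vehicle and 100% = vehicle alone without agonist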
* marks the source's active call; other numbers are inactive results; · = no result shown. An excerpt weighted towards active compounds, which were near 3.1% of everything screened.

SMILES | OX1R antag-1 | OX1R antag-2 | GalR3 antagonist | CHO parental Ca | GPR7 antagonist | OX1R Ca confirm | CHO Ca triplic | OX1R HTRF conf | CHO-K1 HTRF cnt
Cc1n[nH]c(C)c1N1C(=O)c2cccc3cc(Br)cc(c23)C1=O | -8.7 | 46.0 | -2.1 | -6.9 | 1.9 | · | · | · | ·
CCSC1=C(C#N)C(c2ccccc2Cl)C(C(=O)c2cccs2)C(O)(C(F)(F)F)N1 (stereo unspecified) | 94.5* | 95.2* | -1.8 | -6.5 | -4.0 | 77.2* | -12.7 | 89.0* | -0.3
Nc1[nH]c(C(=O)c2ccc(Br)cc2)c(-c2cccc3ccccc23)c1C(=O)NCCc1c[nH]c2ccccc12 | · | · | -5.7 | · | · | · | · | · | ·
Cc1c(NS(=O)(=O)c2cccc(C(=O)OCC(=O)N(C)C3CCCCC3)c2)c(=O)n(-c2ccccc2)n1C | 37.3* | 98.3* | -1.2 | -15.6 | -6.4 | 57.6* | -11.0 | 89.7* | -1.4
CN(C)c1ccc(NC(=O)CSc2n[nH]c(-c3ccncc3)n2)cc1 | · | · | -2.8 | · | · | · | · | · | ·
Cc1cc(O)cc2c(=O)c3ccccc3sc12 | 52.3* | 86.2* | -2.4 | 14.0 | -6.8 | 55.9* | -1.2 | 92.0* | 6.0
Cc1nc(NCc2ccco2)c2cn[nH]c2n1 | · | · | -6.5 | · | · | · | · | · | ·
CCOC(=O)c1ccc(NC(=O)c2nc[nH]c2C(=O)N[C@@H](C)CO)cc1 | · | · | -5.3 | · | · | · | · | · | ·
CN1CCS/C1=C/C=C1\SC(=S)N(CC(=O)O)C1=O | 25.9 | 103.7* | 1.6 | 19.6 | 8.4 | 13.3 | 19.4 | 63.7* | 102.8*
CCOC(=O)C1=C(COC(=O)c2ccc3ccccc3c2O)NC(=O)NC1C (stereo unspecified) | 101.0* | 103.6* | 3.7 | -17.7 | · | 100.4* | -28.0 | 90.7* | -22.3
C[C@@H](C(=O)Nc1ccc2ccccc2c1)[C@@H]1C[C@@]1(C)[C@@H](NC(=O)c1ccccc1)c1ccccc1 | -19.1 | 21.3 | -4.0 | -14.1 | 5.6 | · | · | · | ·
Cc1ccccc1N(CC(=O)NC1CCCC1)C(=O)c1oc(C(C)(C)C)cc1C | 37.5 | 93.4* | · | -21.3 | 5.8 | 57.5* | -9.4 | 85.8* | 1.8
C/C(=N\NC(=O)c1nnn(-c2nonc2N)c1CN(C)c1ccccc1)c1cccs1 | 40.2 | 53.3* | -7.2 | -17.0 | -10.3 | 24.1 | -10.2 | 79.3* | 0.2
c1ccc(COc2ncnc3c2ncn3CCCNCC2CCCO2)cc1 (stereo unspecified) | · | · | -4.0 | · | · | · | · | · | ·
COCCN(Cc1nc2ccccc2c(=O)[nH]1)C(=O)COc1c(C)cc(Cl)cc1C | 39.2* | 58.4* | -2.0 | -21.4 | · | 17.7 | -15.8 | 70.1* | -0.9
CCn1c2ccccc2c2cc(NC(=O)c3cccc(OC)c3)ccc21 | 97.0* | 103.8* | · | -8.2 | -6.7 | 97.3* | -12.2 | 102.6* | 14.4
Cc1ccccc1N(CC(=O)N1CCCCCC1)S(C)(=O)=O | -11.0 | 6.7 | -2.6 | -7.9 | -15.8 | · | · | · | ·
COc1ccc(Cl)cc1NC(=O)COC(=O)CCNS(=O)(=O)c1cccs1 | · | · | -4.6 | · | · | · | · | · | ·
CCN(CC)P(=O)(Nc1cccc(C(F)(F)F)c1)c1ccc(N(C)C)cc1NC(=O)c1ccco1 (stereo unspecified) | 87.2* | 82.0* | -12.5 | -13.1 | -7.2 | 64.5* | -9.4 | 86.1* | -15.5
CC(C)NC(=O)C1(C)CN(S(C)(=O)=O)CC(=O)N1C1CCN(Cc2ccccc2)CC1 (stereo unspecified) | · | · | -5.2 | · | · | · | · | · | ·
Cc1cccc(NC(=O)c2cc(-c3cc(C)cc(C)c3O)n[nH]2)c1 | 39.8 | 63.8* | -9.3 | 6.5 | 0.3 | 16.9 | 4.2 | 68.9* | 12.8
Cc1ccc(O)c(NC(=O)c2noc3c2CCc2ccccc2-3)c1 | 30.7 | 66.6 | -8.7 | -15.2 | -5.0 | 20.6 | 3.7 | · | ·
Cc1cc(Br)cc2c1NC(=O)C2(c1c(C)n(C)n(-c2ccccc2)c1=O)c1c(C)n(C)n(-c2ccccc2)c1=O | 31.4 | 69.2* | 1.8 | -7.8 | -10.4 | 57.0* | -5.8 | 71.5* | 8.4
CCCN1C(=O)c2[nH]nc(-c3ccccc3)c2C1c1ccc(F)cc1 (stereo unspecified) | · | · | -5.8 | · | · | · | · | · | ·
CCOc1ccccc1NC(=O)CN1C(=O)NC(Cc2c[nH]c3ccccc23)C1=O (stereo unspecified) | 42.0* | 35.9* | -4.0 | -25.3 | · | 10.3 | -9.0 | 33.5 | -5.3
SMILES | OX1R antag-1 | OX1R antag-2 | GalR3 antagonist | CHO parental Ca | GPR7 antagonist | OX1R Ca confirm | CHO Ca triplic | OX1R HTRF conf | CHO-K1 HTRF cnt
Fc1ccc(-c2cc3nc(-c4ccccc4)cc(N4CCOCC4)n3n2)cc1 | -27.4 | 6.6 | -7.1 | -13.2 | -9.3 | · | · | · | ·
CC(C)(CNC(=O)c1ccc([N+](=O)[O-])c(Cl)c1)CNC(=O)c1ccc([N+](=O)[O-])c(Cl)c1 | 41.2* | 84.6* | 0.9 | 18.7 | 4.2 | 12.6 | 8.8 | 52.7 | 18.1*
Cc1cccc(NS(=O)(=O)c2cc3c4c(c2)C(C)C(=O)N4CCC3)c1 (stereo unspecified) | 28.6 | 33.5 | -7.3 | -13.1 | -5.9 | 0.7 | -5.3 | · | ·
CCOC(=O)C1CCN(c2cc3c(cc2NC(=O)c2ccccc2OCC)n(C)c(=O)n3C)CC1 | 33.8 | 35.0* | -6.5 | -13.5 | -31.6 | -2.9 | -13.0 | 20.4 | -3.7
COC(=O)C(Nc1ccccc1Cl)(c1cc(C)c(O)c(C)c1)C(F)(F)F (stereo unspecified) | 5.8 | 35.2 | -3.9 | 4.8 | -25.9 | · | · | · | ·
Cc1nc(SCC(=O)N2CCCC2=O)nc(C)c1C | -13.9 | 8.0 | -5.6 | -13.2 | · | · | · | · | ·
c1ccc(CNc2c3ccccc3nc3ccccc23)cc1 | -23.4 | 4.5 | -13.5 | -8.0 | 4.6 | · | · | · | ·
N#Cc1ccccc1NC(=O)CSC1=Nc2ccccc2C2CC=NN12 (stereo unspecified) | 39.6 | 84.6* | -5.4 | -2.6 | 0.0 | 21.8 | -9.3 | 48.0 | 0.1
O=S(=O)(NCC1CCCO1)c1ccc(Cl)cc1 (stereo unspecified) | -6.6 | -1.3 | -3.0 | -0.9 | -8.7 | · | · | · | ·
Cn1c(N)c(C(=O)N/N=C/c2ccccc2)sc1=S | 90.9* | 93.1* | -0.2 | -8.0 | -0.2 | 72.8* | 6.2 | 94.9* | 17.0*
O=C(O)c1nn(Cc2ncc(-c3cccc(Cl)c3)o2)c(=O)c2ccccc12 | -12.0 | 18.8 | -1.4 | -12.7 | -14.7 | · | · | · | ·
Cc1ccsc1/C=N/N=C1\C(=O)Nc2ccccc21 | 31.8 | 90.8* | 1.8 | -3.2 | -7.6 | 36.0* | 3.9 | 93.3* | 16.6
O=[N+]([O-])c1ccc(Oc2cnc3ccccc3n2)cc1 | -25.0 | 18.6 | -2.9 | -5.8 | 2.8 | · | · | · | ·
CCn1c2ccccc2c2cc(N=C3SC(CC(=O)Nc4ccccc4OC)C(=O)N3CCOC)ccc21 (stereo unspecified) | 57.9* | 77.2* | -3.7 | -3.6 | -4.7 | 52.2* | -12.6 | 82.6* | 1.9
